The values that follow come from ChEMBL document CHEMBL1799976, “Neurosteroid analogues. 15. A comparative study of the anesthetic and GABAergic actions of alphaxalone, Δ16-alphaxalone and their corresponding 17-carbonitrile analogues” (Bioorg Med Chem Lett, 2010).

A word on the pEC50: it is the EC50 on a negative log10 scale, so that one unit is a factor of ten. Broadly, the pIC50 is the IC50 on a negative log10 scale, so that one unit is a factor of ten. Low values mean a high IC50, high ones a low IC50.

pEC50, pIC50: −log10 of the molar value. The source made the active and inactive calls. No cut-off for these calls is given here.

Experiment [1] deals with Xenopus laevis. Nature of the experiment: Anesthetic effect on prelimb-bud stage of Xenopus laevis tadpole assessed as loss of swimming reflex at 3 uM. The class given is functional, organism-based. In short, it runs like this: (§1)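 Swimming-reflex scoring in tadpoles at single bath concentrations of 3 μM and 10 μM. Results are reported as whether the tadpoles kept or lost the reflex at each concentration.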

Experiment [2] relates to Oocyte. Briefly: Modulation of rat GABA-A alpha1beta2gamma2L receptor expressed in Xenopus oocytes assessed as increase of GABA-induced chloride current by two electrode voltage-clamp method relative to control. The class given is cell-based. In short, it runs like this: (§2)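 Two-electrode recording of GABA currents in Xenopus oocytes expressing rat α1β2γ2L GABA-A receptors. The control current was evoked with 2 μM GABA, then compound was co-applied at 0.1, 1 or 10 μM. Each value is the current with compound divided by the current without it, from at least four oocytes (SEM, N ≥ 4).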
For orientation: Two-electrode voltage clamp is typically applied to oocytes expressing channels or transporters.

In experiment [3] the test system is Oocyte. Nature of the experiment: Modulation of rat GABA-A alpha1beta2gamma2L receptor expressed in Xenopus oocytes assessed as increase of GABA-induced chloride current at 10 uM by two electrode voltage-clamp method relative to control. The format is cell-based. The essentials: as §2
Experiment [4] concerns Oocyte. Nature of the experiment: Modulation of rat GABA-A alpha1beta2gamma2L receptor expressed in Xenopus oocytes assessed as increase of GABA-induced chloride current at 0.1 uM by two electrode voltage-clamp method relative to control. The format is cell-based. The essentials: as §2
Experiment [5] concerns Xenopus laevis. Nature of the experiment: Anesthetic effect on prelimb-bud stage of Xenopus laevis tadpole assessed as loss of righting reflex. The format is functional, organism-based. In short, it runs like this: (§3)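 Behavioural reflex end points in tadpoles, with 10 animals at each of five or more concentrations. The highest concentration tested was 10 μM, and "none" means no reflex was lost at that level. EC50 was taken for each reflex, with error given as standard error of the mean.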

Experiment [6] deals with Xenopus laevis. Briefly: Anesthetic effect on prelimb-bud stage of Xenopus laevis tadpole assessed as loss of swimming reflex at 10 uM. The format is functional, organism-based. In short, it runs like this: as §1
In experiment [7] the test system is Oocyte. Briefly: Modulation of rat GABA-A alpha1beta2gamma2L receptor expressed in Xenopus oocytes assessed as increase of GABA-induced chloride current at 1 uM by two electrode voltage-clamp method relative to control. The format is cell-based. In short, it runs like this: as §2
The subject of experiment [8] is Xenopus laevis. Briefly: Anesthetic effect on prelimb-bud stage of Xenopus laevis tadpole assessed as loss of swimming reflex. The format is functional, organism-based. The essentials: as §3
The test system of experiment [9] is Oocyte. Briefly: Modulation of rat GABA-A alpha1beta2gamma2L receptor expressed in Xenopus oocytes assessed as increase of chloride current at 10 uM by two electrode voltage-clamp method relative to GABA. The format is cell-based. The essentials:
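Direct gating test on oocytes expressing rat α1β2γ2L GABA-A receptors. Compound was applied alone at 10 μM with no GABA. The current is expressed as compound-only current divided by the current to 2 μM GABA, from at least four oocytes (SEM).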

A short description of experiment [10]: Displacement of [35S]TBPS from GABA-A receptor picrotoxin binding site in rat brain cortical membranes after 2 hrs by scintillation counting. The class given is cell membranes, Membrane. Background: Loss of bound radioactivity is the signal in a displacement assay; it reports binding, not function.

Regarding `CC(=O)[C@H]1CC[C@H]2[C@@H]3CC[C@H]4C[C@H](O)CC[C@]4(C)[C@H]3C(=O)C[C@]12C` [ALFAXALONE], in experiment [1], the result was inactive. For the same compound, in experiment [2], the Activity entry was “Dose-dependent effect”. Moreover, the fold change (FC) in experiment [3] was 19.6; in [4], 2.91; in [7], 4.7; in [9], 0.11. Besides, the pEC50 in experiment [5] was 5.95; in experiment [8], 5.26. Further, the result in [6] was Active.

As for `C[C@]12CC[C@@H](O)C[C@@H]1CC[C@@H]1[C@@H]2C(=O)C[C@]2(C)C(C#N)=CC[C@@H]12`, the outcome in experiment [1] was inactive. In addition, the fold change (FC) worked out at 23.8 in experiment [3], 1.49 in experiment [4], 4.07 in experiment [7] and 0.21 in [9]. Further, the pEC50 in experiment [5] is 5.98; in [8], 5.26. In experiment [6], the outcome was Active. The same compound gave a pIC50 in experiment [10] of 6.44.

Turning to `C[C@]12CC[C@@H](O)C[C@@H]1CC[C@H]1[C@@H]3CC[C@H](C#N)[C@@]3(C)CC(=O)[C@@H]12`, the outcome in experiment [1] was inactive. Besides, the fold change (FC) in experiment [3] stood at 21.1; in [4] it was 1.12; in experiment [7], 4.59; in experiment [9], 0.14. The pEC50 is 6.14 in experiment [5] and 5.26 in [8]. In addition, in [6], the outcome was Active. Further, the pIC50 in experiment [10] is 6.72.

`CC(=O)C1=CC[C@H]2[C@@H]3CC[C@H]4C[C@H](O)CC[C@]4(C)[C@H]3C(=O)C[C@]12C`: the fold change (FC) in experiment [3] turned out to be 1.87; in [4], 0.94; in [7], 0.97; in [9], 0.08. In addition, the negative-log EC50 (pEC50) in experiment [5] was less than 5.00. Also, in experiment [6], the outcome was inactive. In addition, in [10], the pIC50 is 5.65.
